From ChEMBL document CHEMBL3425424, “Anti-inflammatory coumarin and benzocoumarin derivatives from Murraya alata” (J Nat Prod, 2015)

Experiments:
RAW264.7 [1] = test: Antiinflammatory activity against mouse RAW264.7 cells assessed as reduction of LPS-induced NO production after 24 hrs; type: functional, cell-based; settings: RAW264.7, 24 h
How it was run: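 RAW 264.7 murine macrophages were grown in DMEM with 10% FBS, penicillin and streptomycin at 37 °C under 5% CO2. Cells were seeded at 1 × 10^5 per well and given 1.0 μg/mL LPS (E. coli 0111:B4) with or without compound for 24 h at 37 °C. Supernatant NO was read by Griess reagent (10 min, room temperature, dark) at OD 540 nm against a sodium nitrite standard curve. Indomethacin was the positive control; three parallel runs, mean ± SD.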

RAW264.7 [2] = test: Cytotoxicity against mouse RAW264.7 cells assessed as cell survival at 80 uM after 24 hrs by MTT assay; type: cell-based; settings: raw264.7, 24 h
How it was run: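 Viability of RAW 264.7 murine macrophages was read by MTT assay. Cells were kept in DMEM with 10% FBS, 100 U/mL penicillin and 100 μg/mL streptomycin, humidified, 37 °C, 5% CO2.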

SMILES | IC50 (RAW264.7 [1]) [µM] | Activity (RAW264.7 [2])
COc1cc(OC)c2ccc(=O)oc2c1C/C=C(\C)C=O | 28.3 | Non-toxic
CCOC(C)(C)[C@@H](O)Cc1c(OC)c(OC)c(OC)c2ccc(=O)oc12 | 34.2 | Non-toxic
C=C(C)C(O)C(OCC)c1c(OC)ccc2ccc(=O)oc12 (centres undefined) | 43.3 | Non-toxic
COc1cc(OC)c2ccc(=O)oc2c1CC(=O)C(C)C | 20.6 | Non-toxic
COc1cc(OC)c2ccc(=O)oc2c1/C=C/C(C)C | 20.5 | Non-toxic
C=C(C)/C=C\c1c(OC)cc(OC)c2ccc(=O)oc12 | 14.5 | Non-toxic
COc1ccc2ccc(=O)oc2c1C(=O)C(=O)C(C)C | – | Non-toxic
COc1cc(OC)c2ccc(=O)oc2c1CC=O | 13.8 | Non-toxic
COc1cc(OC)c2ccc(=O)oc2c1CC=C(C)C | 33.1 | Non-toxic
COc1cc(OC)c2ccc(=O)oc2c1C(=O)C(=O)C(C)C | 12.4 | Non-toxic
C=C(C)[C@H](Cc1c(OC)ccc2ccc(=O)oc12)OO | 12.4 | Non-toxic
C=C(C)Cc1c(OC)cc(OC)c2ccc(=O)oc12 | 12.4 | Non-toxic
C=C(C)[C@H](O)[C@H](O)c1c(OC)ccc2ccc(=O)oc12 (relative stereo) | 12.4 | Non-toxic
COc1ccc2ccc(=O)oc2c1 [HERNIARIN] | 12.4 | Non-toxic
CCOC(C)(C)C(O)Cc1c(OC)cc(OC)c2ccc(=O)oc12 (centres undefined) | 31.9 | Non-toxic

Further compounds by falling IC50 (RAW264.7 [1]), results first:

IC50 (RAW264.7 [1]) [µM] | SMILES | Activity (RAW264.7 [2])
12.4 | COc1c(OC)c(/C=C/C(C)(C)O)c2oc(=O)ccc2c1OC | Non-toxic
12.4 | COc1ccc2ccc(=O)oc2c1CC=C(C)C [OSTHOLE] | Non-toxic
12.4 | CC(C)=CCc1cc2ccc(=O)oc2c2c1OC(C)(C)C=C2 | Non-toxic
12.4 | COc1cc2cc(C)ccc2c2oc(=O)ccc12 | Non-toxic
12.4 | C=C(C)/C=C/c1c(OC)cc(OC)c2ccc(=O)oc12 | Non-toxic
12.4 | COc1c(OC)c(CC=C(C)C)c2oc(=O)ccc2c1OC | Non-toxic
12.4 | COc1cc(OC)c2ccc(=O)oc2c1CC(C)(C)C(=O)O | Non-toxic
12.4 | COc1cc(OC)c2ccc(=O)oc2c1C[C@@H](O)C(C)(C)O | Non-toxic
12.4 | COc1ccc2ccc(=O)oc2c1C(O)C(=O)C(C)C (centres undefined) | Non-toxic
12.4 | COc1cc2c(c3oc(=O)ccc13)C=CC(C)(C)O2 | Non-toxic
12.4 | C=C(C)[C@H](O)[C@H](OCC)c1c(OC)ccc2ccc(=O)oc12 | Non-toxic
12.4 | COc1c(OC)c(CC(O)C(C)(C)O)c2oc(=O)ccc2c1OC (centres undefined) | Non-toxic
12.4 | COc1ccc2ccc(=O)oc2c1C(C=O)=C(C)C [MURRALONGIN] | Non-toxic
12.4 | C=C(C)[C@@H](O)Cc1c(OC)cc(OC)c2ccc(=O)oc12 | Non-toxic
12.4 | COc1cc(OC)c2ccc(=O)oc2c1CC(C)(C)C=O | Non-toxic
9.1 | COc1cc2cc(COC(=O)CC(C)C)ccc2c2oc(=O)ccc12 | Non-toxic
6.3 | COc1ccc2c(c1)c(CC(=O)O)c(C)n2C(=O)c1ccc(Cl)cc1 [INDOMETHACIN] | –
6 | COc1cc(OC)c2ccc(=O)oc2c1/C=C/C(C)=O | Non-toxic
